6 compounds from ChEMBL document CHEMBL4196163, “In Silico Identification of Piperidinyl-amine Derivatives as Novel Dual Binders of Oncogene c-myc/c-Kit G-quadruplexes” (ACS Med Chem Lett, 2018) can be followed below.

Broadly, the ΔTm is the shift of the melting midpoint relative to a reference. One may read the pIC50 as the negative decadic logarithm of the IC50, by convention in mol/L. As a reminder, the pKd is −log10 of the Kd, conventionally taken in molar units. Read a high pKd as a small Kd.

Test [1] concerns Quadruplex DNA. The experiment in a line: Binding affinity to 5'-Dabcyl/3'-FM labeled c-Kit G-quadruplex DNA (unknown origin) assessed as change in melting temperature at 20 uM by fluorescence assay. Format: nucleic-acid assay. In outline: (§1)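 Fluorescence melting of end-labelled oligonucleotides matching the c-myc and c-Kit G4 sequences used in the virtual screen. Melting profiles were recorded with and without increasing ligand concentrations.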

The test system of test [2] is Quadruplex DNA. The experiment in a line: Binding affinity to 5'-Dabcyl/3'-FM labeled c-myc G-quadruplex DNA (unknown origin) assessed as change in melting temperature at 20 uM by fluorescence assay. Format: nucleic-acid assay. In outline: as §1
A further test has as its system dsDNA. The experiment in a line: Binding affinity to double stranded DNA (unknown origin) assessed as change in melting temperature at 20 uM by fluorescence assay. Format: nucleic-acid assay.
For test [3], the system named is Quadruplex DNA. In words: Stabilization of 5'-biotinylated c-Kit G-quadruplex DNA (unknown origin) by surface plasmon resonance assay. The test is classed as nucleic-acid assay. (In SPR one partner is held on a chip, and binding of the other changes the refractive index at the surface.)
The species entered for the next test is Homo sapiens. The experiment in a line: (§2) Cytotoxicity against human HMC-1.2 cells assessed as reduction in cell viability after 72 hrs by Alamar blue assay. Format: functional, cell-based. In outline:
(§3)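 Cells were exposed to the compound for 72 h, and viability was read by Alamar Blue. IC50 values were taken from dose-response curves, with linear regression coefficients (R2) reported.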
Background: The colour change of resazurin is a common sign of viable cells or microbes.

Test [4] is described as follows: as §2. The test is classed as functional, cell-based. In outline:
as §3

The next test has as its system HGC-27. In words: Cytotoxicity against human HGC27 cells assessed as reduction in cell viability after 72 hrs by Alamar blue assay. The test is classed as functional, cell-based. The following applies: for pIC50: HGC-27, 72 h. In outline: as §3
For test [5], the target named is Quadruplex DNA. In words: Stabilization of c-Kit G-quadruplex DNA (unknown origin) by circular dichroism method. The test is classed as nucleic-acid assay. In general terms: Circular dichroism is the unequal absorption of left and right circularly polarised light.
The test system of test [6] is Quadruplex DNA. The experiment in a line: Stabilization of c-myc G-quadruplex DNA (unknown origin) by circular dichroism method. The test is classed as nucleic-acid assay.

pIC50, pKd: −log10 of the molar value. Activity calls are given as the source filed them. The calls are words filed in the database; no cut-off is given here.

As for `CCn1cc(C(NC(=O)CCCN)c2ccc(F)cc2)c2ccncc21` (stereo not drawn), the ΔTm in the test on Quadruplex DNA [1] amounted to 1.1 °C; in the test on Quadruplex DNA [2] it was 0.4 °C. Also, in the test on dsDNA, the result was inactive.
For `CC(C)CC(N)C(=O)NC1CCN(C(=O)Cn2ccc3ccncc32)CC1` (stereo not drawn) the same measures were 0.3 °C, 0.1 °C and “inactive”.
On to `CCOc1cc(CNCC2CCNCC2)ccc1OCc1ccc(Cl)cc1`, for which the Activity entry with Quadruplex DNA [3], in the test listed under Homo sapiens and in the test with HGC-27 was “Dose-dependent effect” throughout. For the same compound, the values for the thermal shift (ΔTm) in the test with Quadruplex DNA [1] and with Quadruplex DNA [2] were 3.2 °C and 5.4 °C, respectively. The pIC50 in test [4] was 5.59; with HGC-27, 5.63. The pKd on Quadruplex DNA [5] was 4.74. In the test on Quadruplex DNA [6], the outcome was Active. In addition, the result in the test with dsDNA was inactive.
With `Cc1ccc(COc2ccc(CNCC3CCNCC3)cc2)cc1`, the Activity result with Quadruplex DNA [3], in the test listed under Homo sapiens and in the test with HGC-27 was “Dose-dependent effect” throughout. The results for the ΔTm with Quadruplex DNA [1] and with Quadruplex DNA [2] were 2.3 °C and 1.3 °C, respectively. Further, the figures for the pIC50 (in [4]; with HGC-27) were 5.40 and 5.37, respectively. Besides, the result in the test with Quadruplex DNA [5] and in the test with Quadruplex DNA [6] was Active. In addition, the result with dsDNA was inactive.
Turning to `Cc1cc(-c2ccc(CNCC3CCNCC3)o2)ccc1Br`, the ΔTm in the test on Quadruplex DNA [1] was 3 °C; in the test on Quadruplex DNA [2], 2 °C; with dsDNA, 1.5 °C. Besides, the Activity result in the test filed under Homo sapiens and in the test on HGC-27 was “Dose-dependent effect” each time. Also, the negative logarithm of the IC50 (pIC50) (in test [4]; with HGC-27) was 5.59 in each case. In addition, the outcome with Quadruplex DNA [5] and with Quadruplex DNA [6] was Active.
Turning to `CC(C)(N)C(=O)NC1CCN(C(=O)Cn2ccc3ccncc32)CC1`, the thermal shift (ΔTm) in the test with Quadruplex DNA [1] is 0.1 °C; with Quadruplex DNA [2], 0.6 °C. Moreover, in the test on dsDNA, the result was inactive.
